Tests used:
[1] = molecular target: Replicase polyprotein 1ab (Severe acute respiratory syndrome coronavirus 2, UniProt P0DTD1); test: Inhibition of SARS-CoV-2 3CLpro using FAM-SAVLQ/SG-QXL520 as substrate measured after 1 hr by fluorescence based microplate reader analysis
In short: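 The protease was full-length, codon-optimized SARS-CoV-2 3CLpro with an N-terminal His6 tag, expressed from pET-28a(+). It was preincubated with serial inhibitor dilutions or DMSO for 1 h at 37 °C in 20 mM HEPES pH 8, 200 mM NaCl, 0.4 mM EDTA, 60% glycerol and 6 mM DTT. Substrate was then added. Fluorescence (ex 480/em 520 nm) was read 1 h later, minus a no-protease background. IC50 came from a variable-slope fit, averaged over at least two determinations.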

Huh-7 = test: Cytotoxicity against human Huh-7 cells by CytoTox 96 nonradioactive cytotoxicity assay; assay type: functional
In short: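 Confluent cells were exposed to compound at 1 to 100 μM for 72 h, and cytotoxicity was read with the CytoTox 96 nonradioactive kit. CC50 came from a variable-slope fit, averaged over at least two determinations.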

SARS-CoV-2 = test: Antiviral activity against SARS-CoV-2 infected in African green monkey Vero E6 cells measured after 48 to 72 hrs; assay type: functional, organism-based; conditions: Severe acute respiratory syndrome coronavirus 2, Vero C1008
[2] = Inhibition of MERS-CoV 3CLpro; parameters: species or system Middle East respiratory syndrome-related coronavirus

SMILES	IC50 [1]	CC50 (Huh-7)	EC50 (SARS-CoV-2)	IC50 [2]
[2H]C([2H])(OC(=O)N[C@@H](CC(C)C)C(=O)N[C@@H](C[C@H]1CCNC1=O)C(O)S(=O)(=O)[O-])C1CC2CCCC(C2)C1.[Na+] (stereo not given in full)	290 nM	> 100000 nM	–	–
CC(C)C[C@H](NC(=O)OCC12CC3CC(CC(O)(C3)C1)C2)C(=O)N[C@@H](C[C@H]1CCNC1=O)C(O)S(=O)(=O)O (stereo not given in full)	1030 nM	> 100000 nM	–	–
[2H]C([2H])(OC(=O)N[C@@H](CC(C)C)C(=O)N[C@@H](C[C@H]1CCNC1=O)C(O)S(=O)(=O)[O-])C12CC3CC(CC(C3)C1)C2.[Na+] (stereo not given in full)	270 nM	> 100000 nM	–	–
CC(C)C[C@H](NC(=O)OC1CC2CCC(C1)N2C(=O)OC(C)(C)C)C(=O)N[C@@H](C[C@H]1CCNC1=O)C(O)S(=O)(=O)O (stereo not given in full)	1710 nM	> 100000 nM	–	–
CCCCCC12CCC(COC(=O)N[C@@H](CC(C)C)C(=O)N[C@H](C=O)C[C@@H]3CCNC3=O)(CC1)CC2 (single isomer, unassigned)	–	21000 nM	–	–
[2H]C([2H])(OC(=O)N[C@@H](CC(C)C)C(=O)N[C@H](C=O)CC1CCNC1=O)C1CC2C=CCC(C2)C1 (single isomer, unassigned)	–	> 100000 nM	–	–
CC(C)C[C@H](NC(=O)OC1CC2CCC(C1)N2C(=O)OCc1ccccc1)C(=O)N[C@H](C=O)C[C@H]1CCNC1=O (stereo not given in full)	390 nM	> 100000 nM	–	–
CC(C)C[C@H](NC(=O)OCC1C[C@H]2CCC[C@@H](C1)C2)C(=O)N[C@@H](C[C@@H]1CCNC1=O)C(O)S(=O)(=O)O (single isomer, unassigned)	–	> 100000 nM	32 nM	49 nM
CC(C)C[C@H](NC(=O)OC1CC2CCC(C1)N2C(=O)OCc1ccccc1)C(=O)N[C@@H](C[C@H]1CCNC1=O)C(O)S(=O)(=O)O (stereo not given in full)	370 nM	> 100000 nM	–	–
CC(C)C[C@H](NC(=O)OCC1CC2CCCC(C2)C1)C(=O)N[C@H](C=O)C[C@H]1CCNC1=O (stereo not given in full)	180 nM	> 100000 nM	35 nM	52 nM
CC(C)C[C@H](NC(=O)OCC1CC2CCC1C2)C(=O)N[C@H](C=O)C[C@@H]1CCNC1=O (single isomer, unassigned)	–	> 100000 nM	–	63 nM
[2H]C([2H])(OC(=O)N[C@@H](CC(C)C)C(=O)N[C@H](C=O)CC1CCNC1=O)C12CCC(CCCCC)(CC1)CC2 (single isomer, unassigned)	–	20000 nM	–	–
CC(C)C[C@H](NC(=O)OCC1C[C@@H]2C=CC[C@H](C1)C2)C(=O)N[C@@H](C[C@@H]1CCNC1=O)C(O)S(=O)(=O)O (single isomer, unassigned)	–	> 100000 nM	–	–
[2H]C([2H])(OC(=O)N[C@@H](CC(C)C)C(=O)N[C@@H](C[C@H]1CCNC1=O)C(O)S(=O)(=O)[O-])C12CC3CC(CC(O)(C3)C1)C2.[Na+] (stereo not given in full)	780 nM	> 100000 nM	–	–
CC(C)C[C@H](NC(=O)OCCC12CC3CC(CC(C3)C1)C2)C(=O)N[C@H](C=O)C[C@H]1CCNC1=O	270 nM	> 100000 nM	–	–
[2H]C([2H])(OC(=O)N[C@@H](CC(C)C)C(=O)N[C@@H](CC1CCNC1=O)C(O)S(=O)(=O)O)C12CCC(CCCCC)(CC1)CC2 (single isomer, unassigned)	–	23000 nM	–	–
CCCCCC12CCC(COC(=O)N[C@@H](CC(C)C)C(=O)N[C@@H](C[C@@H]3CCNC3=O)C(O)S(=O)(=O)O)(CC1)CC2 (single isomer, unassigned)	–	21000 nM	–	–
[2H]C([2H])(OC(=O)N[C@@H](CC(C)C)C(=O)N[C@H](C=O)C[C@H]1CCNC1=O)C12CC3CC(CC(O)(C3)C1)C2	740 nM	> 100000 nM	–	–
CC(C)C[C@H](NC(=O)OCC1C[C@@H]2C=CC[C@H](C1)C2)C(=O)N[C@H](C=O)C[C@@H]1CCNC1=O (single isomer, unassigned)	–	> 100000 nM	–	–
CC(C)C[C@H](NC(=O)OCC12CC3CC(CC(O)(C3)C1)C2)C(=O)N[C@H](C=O)C[C@H]1CCNC1=O	820 nM	> 100000 nM	–	–
CC(C)C[C@H](NC(=O)OCC1CC2C=CC1C2)C(=O)N[C@H](C=O)C[C@@H]1CCNC1=O (single isomer, unassigned)	–	> 100000 nM	–	–
CC(C)C[C@H](NC(=O)OCC12CC3CC(CC(C3)C1)C2)C(=O)N[C@H](C=O)C[C@H]1CCNC1=O	180 nM	> 100000 nM	–	55 nM
CC(C)C[C@H](NC(=O)OCC1CC2CCC1C2)C(=O)N[C@@H](C[C@@H]1CCNC1=O)C(O)S(=O)(=O)O (single isomer, unassigned)	–	> 100000 nM	–	58 nM
CC(C)C[C@H](NC(=O)OCC1CC2C=CC1C2)C(=O)N[C@@H](C[C@@H]1CCNC1=O)C(O)S(=O)(=O)O (single isomer, unassigned)	–	> 100000 nM	–	–
[2H]C([2H])(OC(=O)N[C@@H](CC(C)C)C(=O)N[C@H](C=O)C[C@H]1CCNC1=O)C12CC3CC(CC(C3)C1)C2	290 nM	> 100000 nM	–	–
[2H]C([2H])(OC(=O)N[C@@H](CC(C)C)C(=O)N[C@@H](CC1CCNC1=O)C(O)S(=O)(=O)O)C1CC2C=CCC(C2)C1 (single isomer, unassigned)	–	> 100000 nM	–	–
[2H]C([2H])(OC(=O)N[C@@H](CC(C)C)C(=O)N[C@H](C=O)C[C@H]1CCNC1=O)C1CC2CCCC(C2)C1 (stereo not given in full)	290 nM	> 100000 nM	–	–
CC(C)C[C@H](NC(=O)OCC12CC3CC(CC(C3)C1)C2)C(=O)N[C@@H](C[C@H]1CCNC1=O)C(O)S(=O)(=O)O (stereo not given in full)	150 nM	> 100000 nM	–	53 nM
CC(C)C[C@H](NC(=O)OCCC12CC3CC(CC(C3)C1)C2)C(=O)N[C@@H](C[C@H]1CCNC1=O)C(O)S(=O)(=O)O (stereo not given in full)	250 nM	> 100000 nM	–	–
CC(C)C[C@H](NC(=O)OC1CC2CCC(C1)N2C(=O)OC(C)(C)C)C(=O)N[C@H](C=O)C[C@H]1CCNC1=O (stereo not given in full)	1900 nM	> 100000 nM	–	–

Reference: ChEMBL document CHEMBL5214909
